Source: ChEMBL document CHEMBL2157972, “Selenophene-containing inhibitors of type IIA bacterial topoisomerases” (J Med Chem, 2011)
pIC50: −log10 of the molar value. Values after ≈ are worked out from the molar mass of the structure shown.

Tests used:
Staphylococcus aureus [1] = assay: Antibacterial activity against methicillin-resistant Staphylococcus aureus ATCC 700699; type: functional
Summary of the method: (§1)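 Read-out is the minimum inhibitory concentration (MIC), reported in μg/mL, from standard antimicrobial susceptibility testing.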

[2] = Cytotoxicity against human HeLa cell line after 72 hrs; type: cell-based; details: HeLa cells
[3] = Inhibition of Staphylococcus aureus topoisomerase 4 by decatenation assay
Summary of the method: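 Enzyme activity was measured by topoisomerase IV decatenation using S. aureus enzyme. Inhibition is reported as a concentration in μM.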

[4] = Cytotoxicity against human Hep2 cell line after 72 hrs; type: cell-based; details: HEp-2 cells
Summary of the method: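 Human laryngeal epidermoid carcinoma Hep2 cells were exposed for 72 h.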

[5] = Cytotoxicity against […] CHO cell line after 72 hrs; type: cell-based, Cricetulus griseus; details: chinese hamster, CHO cells
Staphylococcus aureus [6] = assay: Antibacterial activity against methicillin-sensitive Staphylococcus aureus ATCC 29213; type: functional; summary of the method: as §1
DNA gyrase = DNA gyrase (Staphylococcus aureus, UniProt P0A0K8+P20831); assay: Inhibition of Staphylococcus aureus DNA gyrase by supercoiling assay; type: protein-complex assay
Staphylococcus aureus [7] = assay: Antibacterial activity against fluoroquinolone resistant Staphylococcus aureus 1-FQR2M BK2384 expressing GyrA Ser84Leu mutant and GrlA Ser80Phe mutant; type: functional; summary of the method: as §1
Staphylococcus aureus [8] = assay: Antibacterial activity against fluoroquinolone resistant Staphylococcus aureus 5-FQR4M BSA678 expressing GyrA Ser84Leu and Ser85Pro mutant and GrlA Ser80Phe and Glu84Lys mutant; type: functional; summary of the method: as §1
Staphylococcus aureus [9] = assay: Antibacterial activity against fluoroquinolone resistant Staphylococcus aureus 3-FQR3M ATCC 700699 expressing GyrA Ser84Leu mutant and Glu409Lys mutant and GrlA Ser80Phe mutant; type: functional; summary of the method: as §1
Staphylococcus aureus [10] = assay: Antibacterial activity against fluoroquinolone resistant Staphylococcus aureus 2-FQR2M NY2746 expressing GyrA Ser84Leu mutant and GrlA Ser80Phe mutant; type: functional; summary of the method: as §1
Staphylococcus aureus [11] = assay: Antibacterial activity against fluoroquinolone resistant Staphylococcus aureus 4-FQR3M BSA643 expressing GyrA Ser84Leu mutant and GrlA Ser80Tyr and Glu84Gly mutant; type: functional; summary of the method: as §1
hERG (KCNH2) = hERG (KCNH2) (Homo sapiens, UniProt Q12809); assay: Inhibition of human ERG expressed in mammalian cells at 10 uM by patch clamp method; type: cell-based; details: mammalian cells that express hERG
[12] = Cytotoxicity against human HepG2 cell line after 72 hrs; type: cell-based; details: HepG2 cells
[13] = biological target: T1, Voltage-gated inwardly rectifying potassium channel KCNH2 (Homo sapiens, UniProt Q12809); assay: Inhibition of human ERG expressed in mammalian cells by patch clamp method; type: cell-based
Staphylococcus aureus [14] = assay: Antimicrobial activity against fluoroquinolone resistant Staphylococcus aureus; type: functional; summary of the method: as §1
Staphylococcus aureus [15] = assay: Antimicrobial activity against fluoroquinolone sensitive Staphylococcus aureus; type: functional
Summary of the method: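 Standard susceptibility testing. The read-out is the minimum inhibitory concentration, reported in μg/mL.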

[16] = biological target: T1, Voltage-gated inwardly rectifying potassium channel KCNH2

Compound | MIC (Staphylococcus aureus [1]) [µg/mL] | pIC50 [3] | CC50 at 72 h [4] [µM] | MIC (Staphylococcus aureus [6]) [µg/mL] | pIC50 (DNA gyrase) | MIC (Staphylococcus aureus [7]) [µg/mL] | MIC (Staphylococcus aureus [8]) [µg/mL] | MIC (Staphylococcus aureus [9]) [µg/mL] | MIC (Staphylococcus aureus [10]) [µg/mL] | MIC (Staphylococcus aureus [11]) [µg/mL] | also measured
COC(=O)[C@H]1CN(CCSc2ccc(C(F)F)[se]2)CC[C@H]1CCC(=O)c1ccnc2ccc(OC)cc12 | > 32 |  |  |  |  |  |  |  |  |  | 
COC(=O)[C@H]1CN(CCSc2ccc[se]2)CC[C@H]1CCC(=O)c1ccnc2ccc(OC)cc12 | > 32 |  |  |  |  |  |  |  |  |  | 
COc1ccc2nccc([C@H](O)CC[C@@H]3CCN(CCSc4ccco4)C[C@@H]3C(=O)O)c2c1 (mixture of isomers) | 4 | < 4.00 | > 100 | 4 | 4.99 | 8 | 32 | 4 | 8 | 16 | CC50 at 72 h [2]: > 100 µM; CC50 at 72 h [5]: > 100 µM; inhibition at 10 µM (hERG (KCNH2)): 14%; CC50 at 72 h [12]: > 100 µM
COc1ccc2nccc([C@H](O)CC[C@@H]3CCN(CCSc4ccc(C=O)[se]4)C[C@@H]3C(=O)O)c2c1 (mixture of isomers) | 16 |  | > 100 | 16 | 5.05 |  |  |  |  |  | 
COC(=O)[C@H]1CN(CCSc2ccco2)CC[C@H]1CCC(=O)c1ccnc2ccc(OC)cc12 | > 32 |  |  |  |  |  |  |  |  |  | 
COc1c(N2C[C@@H]3CCCN[C@@H]3C2)c(F)cc2c(=O)c(C(=O)O)cn(C3CC3)c12 [MOXIFLOXACIN] | 4 (≈ 9.96 µM) | 6.00 | > 100 | 0.06 (≈ 0.149 µM) |  | 1 (≈ 2.49 µM) | > 64 | 4 (≈ 9.96 µM) | 8 (≈ 19.9 µM) | 16 (≈ 39.9 µM) | 
COc1ccc2nccc([C@@H](O)CC[C@@H]3CCN(CCSc4sccc4P(=O)(O)O)C[C@@H]3C(=O)O)c2c1 (mixture of isomers) | > 64 |  | > 94 | > 64 |  |  |  |  |  |  | 
COc1ccc2nccc([C@@H](O)CC[C@@H]3CCN(CCSc4ccco4)C[C@@H]3C(=O)O)c2c1 (mixture of isomers) | 2 | < 4.00 | > 100 | 2 | 5.33 | 4 | 8 | 2 | 2 | 4 | CC50 at 72 h [2]: > 100 µM; CC50 at 72 h [5]: > 100 µM; pIC50 [13]: > 4.52; inhibition at 10 µM (hERG (KCNH2)): 27%; CC50 at 72 h [12]: > 100 µM
COc1ccc2nccc([C@H](O)CC[C@@H]3CCN(CCSc4cccs4)C[C@@H]3C(=O)O)c2c1 (mixture of isomers) | 0.5 | 4.64 | > 100 | 1 | 5.48 | 1 | 4 | 0.5 | 1 | 1 | CC50 at 72 h [2]: > 100 µM; CC50 at 72 h [5]: > 100 µM; CC50 at 72 h [12]: > 100 µM
COc1ccc2nccc(C(O)CC[C@@H]3CCN(CCC(=O)N4CCCCC4)C[C@@H]3C(=O)O)c2c1 (mixture of isomers) | 32 |  | > 100 | 32 | 4.97 |  |  |  |  |  | 
COc1ccc2nccc([C@@H](O)CC[C@@H]3CCN(CCSc4ccc(C(F)F)[se]4)C[C@@H]3C(=O)O)c2c1 (mixture of isomers) | 16 |  | 39 | 32 | 4.67 |  |  |  |  |  | 
COc1ccc2nccc([C@H](O)CC[C@@H]3CCN(CCSc4ccc[se]4)C[C@@H]3C(=O)O)c2c1 (mixture of isomers) | 0.5 | 4.16 | > 100 | 0.5 | 6.15 | 1 | 2 | 0.5 | 1 | 1 | CC50 at 72 h [2]: > 100 µM; CC50 at 72 h [5]: > 100 µM; CC50 at 72 h [12]: > 100 µM
COC(=O)[C@H]1CN(CCSc2ccc(C#N)[se]2)CC[C@H]1CCC(=O)c1ccnc2ccc(OC)cc12 | > 32 |  |  |  |  |  |  |  |  |  | 
COc1ccc2nccc([C@@H](O)CC[C@@H]3CCN(CCSc4sccc4P(=O)(OC(C)C)OC(C)C)C[C@@H]3C(=O)O)c2c1 (mixture of isomers) | > 64 |  | > 98 | > 64 | < 4.00 |  |  |  |  |  | 
COc1ccc2nccc([C@H](O)CC[C@@H]3CCN(CCSc4sccc4P(=O)(OC(C)C)OC(C)C)C[C@@H]3C(=O)O)c2c1 (mixture of isomers) | > 64 |  | 34 | > 64 |  |  |  |  |  |  | 
COc1ccc2ncc(F)c([C@@H](O)CC[C@@H]3CCN(CCSc4cccs4)C[C@@H]3C(=O)O)c2c1 |  |  |  |  |  |  |  |  |  |  | MIC90 (Staphylococcus aureus [14]): 0.5 µg/mL (≈ 0.991 µM); MIC90 (Staphylococcus aureus [15]): 1 µg/mL (≈ 1.98 µM); pIC50 [16]: 3.91
O=C(O)c1cn(C2CC2)c2cc(N3CCNCC3)c(F)cc2c1=O [CIPROFLOXACIN] | 64 (≈ 193 µM) | 5.52 | > 100 | 0.25 (≈ 0.754 µM) |  | 64 (≈ 193 µM) | 128 (≈ 386 µM) | 64 (≈ 193 µM) | 256 (≈ 773 µM) | 256 (≈ 773 µM) | 
COC(=O)[C@H]1CN(CCC(=O)N2CCCCC2)CC[C@H]1CCC(=O)c1ccnc2ccc(OC)cc12 | > 32 |  |  |  |  |  |  |  |  |  | 
COC(=O)[C@H]1CN(CCSc2sccc2P(=O)(OC(C)C)OC(C)C)CC[C@H]1CCC(=O)c1ccnc2ccc(OC)cc12 | > 32 |  |  |  |  |  |  |  |  |  | 
COc1ccc2nccc([C@@H](O)CC[C@@H]3CCN(CCS(=O)(=O)c4ccc[se]4)C[C@@H]3C(=O)O)c2c1 (mixture of isomers) | > 64 |  | > 100 | > 64 | < 4.00 |  |  |  |  |  | 
COC(=O)[C@H]1CN(CCS(=O)(=O)c2ccc[se]2)CC[C@H]1CCC(=O)c1ccnc2ccc(OC)cc12 | > 32 |  |  |  |  |  |  |  |  |  | 
COc1ccc2nccc([C@H](O)CC[C@@H]3CCN(CCS(=O)(=O)c4ccc[se]4)C[C@@H]3C(=O)O)c2c1 (mixture of isomers) | > 64 |  | > 100 | > 64 |  |  |  |  |  |  | 
COc1ccc2nccc([C@@H](O)CC[C@@H]3CCN(CCSc4ccc[se]4)C[C@@H]3C(=O)O)c2c1 (mixture of isomers) | 0.25 | 4.19 | > 100 | 0.25 | 6.40 | 0.25 | 1 | 0.25 | 0.5 | 0.5 | CC50 at 72 h [2]: > 100 µM; CC50 at 72 h [5]: > 100 µM; CC50 at 72 h [12]: > 100 µM
COc1ccc2nccc([C@@H](O)CC[C@@H]3CCN(CCSc4ccc(C#N)[se]4)C[C@@H]3C(=O)O)c2c1 (mixture of isomers) | 32 |  | 48 | 32 | 4.44 |  |  |  |  |  | 
CO/N=C1\CN(c2nc3c(cc2F)c(=O)c(C(=O)O)cn3C2CC2)CC1CN (centres undefined) [GEMIFLOXACIN] | 4 (≈ 10.3 µM) | 6.40 |  | 0.03 (≈ 0.077 µM) |  | 1 (≈ 2.57 µM) | 64 (≈ 164 µM) | 4 (≈ 10.3 µM) | 32 (≈ 82.2 µM) | 32 (≈ 82.2 µM) | 
COc1ccc2nccc([C@@H](O)CC[C@@H]3CCN(CCSc4cccs4)C[C@@H]3C(=O)O)c2c1 (mixture of isomers) | 0.13 | 4.35 | > 100 | 0.25 | 5.85 | 0.25 | 0.5 | 0.13 | 0.25 | 0.25 | CC50 at 72 h [2]: > 100 µM; CC50 at 72 h [5]: > 100 µM; MIC90 (Staphylococcus aureus [14]): 0.5 µg/mL; MIC90 (Staphylococcus aureus [15]): 1 µg/mL; CC50 at 72 h [12]: > 100 µM
COc1ccc2nccc(C(O)CC[C@@H]3CCN(CCSc4ccc(C(=O)O)[se]4)C[C@@H]3C(=O)O)c2c1 (mixture of isomers) | > 64 |  | > 100 | > 64 | < 4.00 |  |  |  |  |  | 
COC(=O)[C@H]1CN(CCSc2cccs2)CC[C@H]1CCC(=O)c1ccnc2ccc(OC)cc12 | > 32 |  |  |  |  |  |  |  |  |  | 
COc1ccc2nccc([C@H](O)CC[C@@H]3CCN(CCSc4sccc4P(=O)(O)O)C[C@@H]3C(=O)O)c2c1 (mixture of isomers) | > 64 |  | > 100 | > 64 | < 4.00 |  |  |  |  |  | 
COc1ccc2nccc([C@H](O)CC[C@@H]3CCN(CCSc4ccc(C#N)[se]4)C[C@@H]3C(=O)O)c2c1 (mixture of isomers) | > 64 |  | 65 | > 64 |  |  |  |  |  |  | 
